ChEMBL document CHEMBL3352330, “Discovery of azetidine based ene-amides as potent bacterial enoyl ACP reductase (FabI) inhibitors” (Eur J Med Chem, 2014)
≈ marks a conversion by molar mass, not a printed value.

Tests used:
[1] = biological target: T1, Enoyl-[acyl-carrier-protein] reductase [NADPH] FabI (Staphylococcus aureus) (UniProt Q6GI75); test: Inhibition of Staphylococcus aureus FabI-mediated reduction of enoyl-ACP preincubated at 1 uM for 30 mins measured after 2 hrs by spectrophotometry
T1 sequence (whole entry): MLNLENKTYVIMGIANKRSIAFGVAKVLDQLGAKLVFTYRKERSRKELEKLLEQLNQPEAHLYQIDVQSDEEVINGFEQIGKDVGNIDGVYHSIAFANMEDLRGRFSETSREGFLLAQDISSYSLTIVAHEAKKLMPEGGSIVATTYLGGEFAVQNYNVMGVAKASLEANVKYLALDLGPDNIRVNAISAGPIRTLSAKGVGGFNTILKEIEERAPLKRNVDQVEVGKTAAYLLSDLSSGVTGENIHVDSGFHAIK
Procedure, shortened: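 Spectrophotometric FabI assay in 100 mM sodium ADA buffer, pH 6.5. Enzyme (2400 ng/assay) preincubated 30 min with NADH and compound. Reaction started with crotonoyl CoA. After 2 h at room temperature, NADH oxidation read as the fall in absorbance at 340 nm.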

[2] = biological target: T2, Enoyl-[acyl-carrier-protein] reductase [NADPH] FabI (Staphylococcus aureus, UniProt Q6GI75); test: Inhibition of Staphylococcus aureus FabI-mediated reduction of enoyl-ACP preincubated for 30 mins measured after 2 hrs by spectrophotometry
T2 sequence (Q6GI75 whole entry): T1 sequence (whole entry)

Staphylococcus aureus [3] = test: Antibacterial activity against methicillin-sensitive Staphylococcus aureus ATCC 29213 after 16 to 20 hrs by broth microdilution method; assay type: functional
Procedure, shortened: (§1)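 Broth microdilution in MHB, serial two-fold compound dilutions; final inoculum 5 × 10⁵ CFU/mL; broth, compound and organism controls in duplicate; S. aureus ATCC 29213 as quality control strain; incubation 35 °C, 16–20 h, ambient air; growth read by unaided eye with viewing device, end point set against no-antibiotic control wells.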

Staphylococcus aureus [4] = test: Antibacterial activity against methicillin-resistant Staphylococcus aureus ATCC 33591 after 16 to 20 hrs by broth microdilution method; assay type: functional; procedure, shortened: as §1
[5] = test system: Staphylococcus epidermidis; test: Antibacterial activity against methicillin-resistant Staphylococcus epidermidis AUCC 704 after 16 to 20 hrs by broth microdilution method; assay type: functional; procedure, shortened: as §1
[6] = Tmax in Swiss albino CD-1 mouse at 10 mg/kg, po administered as single dose; assay type: ADME, organism-based; set-up: dose 10 mg/kg, route oral; conditions: in vivo
Procedure, shortened: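 Oral gavage, 10 mg/kg single dose, given as a suspension in 0.25% Tween 80 with 0.225% sodium carboxymethyl cellulose. Blood drawn from the retro-orbital plexus into EDTA at set times (sparse sampling, n = 3 per time point). Plasma stored at −20 °C and assayed by LC-MS/MS. Parameters from non-compartmental analysis.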

[7] = Metabolic stability in mouse liver mirosomes assessed as compound remaining at 1 uM after 15 mins by LC-MS/MS analysis; assay type: ADME, tissue-based; conditions: liver microsomes, read-out: Stability
Procedure, shortened: (§2)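 Compound tested at 1 µM in mouse liver microsomes (0.3 mg/mL protein) with 1 mM NADPH in KH₂PO₄ buffer, pH 7.4, at 37 °C. Reactions stopped at 0, 15 and 60 min with acetonitrile containing carbamazepine internal standard. Samples centrifuged and the supernatant analysed by LC-MS/MS.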

[8] = Metabolic stability in mouse liver mirosomes assessed as compound remaining at 1 uM after 60 mins by LC-MS/MS analysis; assay type: ADME, tissue-based; conditions: liver microsomes, read-out: Stability; procedure, shortened: as §2
[9] = AUC in Swiss albino CD-1 mouse at 10 mg/kg, po administered as single dose; assay type: ADME, organism-based; set-up: dose 10 mg/kg, route oral; conditions: plasma
Procedure, shortened: (§3)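 Blood drawn from the retro-orbital plexus into EDTA at set times (sparse sampling, n = 3 per time point). Plasma stored at −20 °C and assayed by LC-MS/MS. Parameters from non-compartmental analysis.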

[10] = Cmax in Swiss albino CD-1 mouse at 10 mg/kg, po administered as single dose; assay type: ADME, organism-based; set-up: dose 10 mg/kg, route oral; conditions: in vivo; procedure, shortened: as §3
[11] = Half life in Swiss albino CD-1 mouse at 10 mg/kg, po administered as single dose; assay type: ADME, organism-based; set-up: dose 10 mg/kg, route oral; conditions: in vivo; procedure, shortened: as §3

## O=C1CCc2cc(/C=C/C(=O)N3CC(COc4ccc(F)cc4)C3)cnc2N1
[1]
  inhibition: 92%
[2]
  IC50: 316 nM
Staphylococcus aureus [3]
  MIC: 0.25 µg/mL (≈ 0.655 µM)
Staphylococcus aureus [4]
  MIC: 0.5 µg/mL (≈ 1.31 µM)
[5]
  MIC: 1 µg/mL (≈ 2.62 µM)
[6]
  Tmax: 2 h

## Cc1c(C2CN(C(=O)/C=C/c3cnc4c(c3)CN(C)CC(=O)N4)C2)oc2ccccc12
[1]
  inhibition: 99%
[2]
  IC50: 112 nM
Staphylococcus aureus [3]
  MIC: 0.25 µg/mL (≈ 0.6 µM)
Staphylococcus aureus [4]
  MIC: 0.25 µg/mL (≈ 0.6 µM)
[5]
  MIC: 0.5 µg/mL (≈ 1.2 µM)
[7]
  remaining at 0.25 h, 1 µM: 25.6%
[8]
  remaining at 1 h, 1 µM: 6.6%

## Cc1ccc(OCC2CN(C(=O)/C=C/c3cnc4c(c3)CCC(=O)N4)C2)cc1
[1]
  inhibition: 67%
[2]
  IC50: 921 nM
Staphylococcus aureus [3]
  MIC: 1 µg/mL (≈ 2.65 µM)
Staphylococcus aureus [4]
  MIC: 1 µg/mL (≈ 2.65 µM)
[5]
  MIC: 2 µg/mL (≈ 5.3 µM)

## O=C1CCc2cc(/C=C/C(=O)N3CC(c4nc5ccccc5s4)C3)cnc2N1
[1]
  inhibition: 83%
[2]
  IC50: 373 nM
Staphylococcus aureus [3]
  MIC: 0.25 µg/mL (≈ 0.64 µM)
Staphylococcus aureus [4]
  MIC: 0.25 µg/mL (≈ 0.64 µM)
[5]
  MIC: 1 µg/mL (≈ 2.56 µM)
[6]
  Tmax: 2 h

## Cc1c(C2CN(C(=O)/C=C/c3cnc4c(c3)CN(CCN3CCOCC3)CC(=O)N4)C2)oc2ccccc12
[1]
  inhibition: 100%
[2]
  IC50: 289 nM
Staphylococcus aureus [3]
  MIC: 1 µg/mL (≈ 1.94 µM)
Staphylococcus aureus [4]
  MIC: 1 µg/mL (≈ 1.94 µM)
[5]
  MIC: 2 µg/mL (≈ 3.88 µM)

## O=C1CCc2cc(/C=C/C(=O)N3CC(Oc4ccccc4)C3)cnc2N1
[1]
  inhibition: 35%
Staphylococcus aureus [3]
  MIC: 4 µg/mL (≈ 11.4 µM)
Staphylococcus aureus [4]
  MIC: 4 µg/mL (≈ 11.4 µM)
[5]
  MIC: 16 µg/mL (≈ 45.8 µM)

## Cc1cc(C2CN(C(=O)/C=C/c3cnc4c(c3)CCC(=O)N4)C2)nc2ccccc12
[1]
  inhibition: 84%
[2]
  IC50: 242 nM
Staphylococcus aureus [3]
  MIC: 32 µg/mL (≈ 80.3 µM)
Staphylococcus aureus [4]
  MIC: > 32 µg/mL
[5]
  MIC: > 32 µg/mL

## O=C1CCc2cc(/C=C/C(=O)N3CC(c4ccccn4)C3)cnc2N1
[1]
  inhibition: 87%
[2]
  IC50: 242 nM
Staphylococcus aureus [3]
  MIC: 4 µg/mL (≈ 12 µM)
Staphylococcus aureus [4]
  MIC: 8 µg/mL (≈ 23.9 µM)
[5]
  MIC: 16 µg/mL (≈ 47.8 µM)

## Cc1c(C2CN(C(=O)/C=C/c3cnc4c(c3)CN(CCN3CCOCC3)C(=O)N4)C2)oc2ccccc12
[1]
  inhibition: 105%
[2]
  IC50: 58 nM
Staphylococcus aureus [3]
  MIC: 1 µg/mL (≈ 1.99 µM)
Staphylococcus aureus [4]
  MIC: 1 µg/mL (≈ 1.99 µM)
[5]
  MIC: 2 µg/mL (≈ 3.99 µM)

## CC(=O)Nc1ccc(/C=C/C(=O)N2CC(c3oc4ccccc4c3C)C2)cn1
[1]
  inhibition: 97%
[2]
  IC50: 161 nM
Staphylococcus aureus [3]
  MIC: 1 µg/mL (≈ 2.66 µM)
Staphylococcus aureus [4]
  MIC: 1 µg/mL (≈ 2.66 µM)
[5]
  MIC: 8 µg/mL (≈ 21.3 µM)

## O=C1CCc2cc(/C=C/C(=O)N3CC(Oc4nc5ccccc5s4)C3)cnc2N1
[1]
  inhibition: 16%
Staphylococcus aureus [3]
  MIC: > 32 µg/mL
Staphylococcus aureus [4]
  MIC: > 32 µg/mL
[5]
  MIC: > 32 µg/mL

## Cc1c(C2CN(C(=O)/C=C/c3cnc4c(c3)CNCC(=O)N4)C2)oc2ccccc12
[1]
  inhibition: 83%
[2]
  IC50: 384 nM
Staphylococcus aureus [3]
  MIC: 0.25 µg/mL (≈ 0.621 µM)
Staphylococcus aureus [4]
  MIC: 0.25 µg/mL (≈ 0.621 µM)
[5]
  MIC: 1 µg/mL (≈ 2.48 µM)
[7]
  remaining at 0.25 h, 1 µM: 96.2%
[8]
  remaining at 1 h, 1 µM: 76.4%
[9]
  AUC: 9000 ng·h/mL
[10]
  Cmax: 2250 ng/mL
[11]
  half-life: 8.5 h
[6]
  Tmax: 0.5 h

## Cc1ccccc1OCC1CN(C(=O)/C=C/c2cnc3c(c2)CCC(=O)N3)C1
[1]
  inhibition: 80%
[2]
  IC50: 177 nM
Staphylococcus aureus [3]
  MIC: 0.25 µg/mL (≈ 0.662 µM)
Staphylococcus aureus [4]
  MIC: 0.5 µg/mL (≈ 1.32 µM)
[5]
  MIC: 1 µg/mL (≈ 2.65 µM)
[6]
  Tmax: 2 h

## O=C1CCc2cc(/C=C/C(=O)N3CC(COc4ccc5ccccc5c4)C3)cnc2N1
[1]
  inhibition: 68%
[2]
  IC50: 1410 nM
Staphylococcus aureus [3]
  MIC: 4 µg/mL (≈ 9.67 µM)
Staphylococcus aureus [4]
  MIC: 4 µg/mL (≈ 9.67 µM)
[5]
  MIC: > 32 µg/mL

## O=C1CCc2cc(/C=C/C(=O)N3CCC3)cnc2N1
[1]
  inhibition: 15%
Staphylococcus aureus [3]
  MIC: > 32 µg/mL
Staphylococcus aureus [4]
  MIC: > 32 µg/mL
[5]
  MIC: > 32 µg/mL
